# Laboratory results: article PMC8364871 (Clinical cancer research : an official journal of the …, 2021)
# Assays:
# [1] = biological target: T1, SOX11-DNA interaction (Homo sapiens, UniProt P35716); test: Fluorescence anisotropy; type: biochemical; details: 20 μM of compound
# T1 sequence (P35716 49-117 limits assumed): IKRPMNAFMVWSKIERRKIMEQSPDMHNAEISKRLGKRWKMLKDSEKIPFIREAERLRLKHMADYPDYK
# Procedure, shortened: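 Fluorescence anisotropy read at fluorescein excitation/emission wavelengths to follow SOX11–DNA binding in the presence of test compound. Unlabeled DNA served as the competitive positive control. Read-out: percent inhibition of DNA binding.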
# [2] = tested on: MCL cell lines; test: Activity in MCL cell lines; type: cell-based, human
# [3] = tested on: MCL patients; details: cited from earlier work; for duration of response: MCL patients
# [4] = tested on: DNA (topoisomerase I relaxation of supercoiled plasmid DNA); test: Topoisomerase-based DNA unwinding assay; type: biochemical; details: 20 μM
# [5] = tested on: pBTK in JeKo-1, Z-138, Mino and JVM-2; test: PhosphoFlow pBTK-Y223, all four MCL cell lines; type: cell-based, human; details: 24 hours; 1 μM and 10 μM Ibrutinib (Figure 5B)
# [6] = tested on: SOX11 DBD; details: cited from earlier work
# [7] = biological target: T2, (His)6-SOX11-DBD (Homo sapiens, UniProt P35716); test: Surface plasmon resonance binding to immobilized SOX11-DBD; details: 25 °C
# T2 sequence (P35716 49-117 limits assumed): T1 sequence (P35716 49-117 limits assumed)
structure (smiles),measurement,setting,value
Cc1cc2nc3c(=O)[nH]c(=O)nc-3n(C[C@H](O)[C@H](O)[C@H](O)COP(=O)(O)OP(=O)(O)OC[C@H]3O[C@@H](n4cnc5c(N)ncnc54)[C@H](O)[C@@H]3O)c2cc1C [Flavitan],inhibition of DNA binding,[1],> 50%
same,activity in MCL cell lines,[2],inactivity in MCL cell lines
C=CC(=O)N1CCC[C@@H](n2nc(-c3ccc(Oc4ccccc4)cc3)c3c(N)ncnc32)C1 [Ibrutinib],duration of response,[3],17.5 months
same,overall response rate,[3]; relapsed MCL patients,60%
same,direct DNA binding / interference with DNA unwinding activity of topoisomerase I,[4],do not directly bind DNA
same,pBTK level in all four cell lines,[5],reduced pBTK level in all four cell lines
O=C(O)c1c(O)cccc1CCc1ccc2ccccc2c1 [Sm4],concentration inhibiting SOX11 DBD,[6],sub-millimolar concentrations
same,binding affinity to SOX11-DBD (SPR),[7],displayed expected affinities
CC1(C)CCC(CN2CCN(c3ccc(C(=O)NS(=O)(=O)c4ccc(NCC5CCOCC5)c([N+](=O)[O-])c4)c(Oc4cnc5[nH]ccc5c4)c3)CC2)=C(c2ccc(Cl)cc2)C1 [Venetoclax],duration of response,[3],14 months
